Results reported in ChEMBL document CHEMBL1125281, “Identification and synthesis of a receptor binding site of human anaphylatoxin C5a” (J Med Chem, 1991).
Where a SMILES comes first, the peptide text is derived from it.

Legend:
[1] = target: T1, C5a anaphylatoxin chemotactic receptor 1 (Homo sapiens, UniProt P21730); assay: Inhibition of [125I]C5a binding to C5a anaphylatoxin chemotactic receptor in PMNL intact cells; inactive; type: cell-based
T1 sequence (P21730 whole entry): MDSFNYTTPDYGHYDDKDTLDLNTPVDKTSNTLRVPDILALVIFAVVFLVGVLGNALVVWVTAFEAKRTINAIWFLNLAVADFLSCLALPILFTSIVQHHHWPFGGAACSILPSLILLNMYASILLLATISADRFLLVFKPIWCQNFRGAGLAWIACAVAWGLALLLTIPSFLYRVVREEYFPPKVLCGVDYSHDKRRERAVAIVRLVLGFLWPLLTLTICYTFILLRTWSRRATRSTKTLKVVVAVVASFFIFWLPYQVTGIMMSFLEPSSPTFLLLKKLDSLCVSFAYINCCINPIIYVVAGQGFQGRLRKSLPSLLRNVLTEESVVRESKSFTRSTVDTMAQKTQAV
In short: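 Intact human PMNL isolated from peripheral blood by one-step density centrifugation. Cells incubated 20 min at 23 °C with [125I]C5a (1 × 10⁻⁹ M), test peptide and protease inhibitors. Cells separated from free ligand by centrifugation through silicone oil at 10000g; pellet γ counts read.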

[2] = target: T1, C5a anaphylatoxin chemotactic receptor 1; assay: Compound was tested for the inhibition of [125I]C5a binding to C5a anaphylatoxin chemotactic receptor in PMNL membranes; inactive; type: cell membranes
[3] = target: T1, C5a anaphylatoxin chemotactic receptor 1; assay: Compound was tested for the inhibition of [125I]C5a binding to C5a anaphylatoxin chemotactic receptor binding to PMNL membranes.
[4] = target: T1, C5a anaphylatoxin chemotactic receptor 1; assay: Compound was tested for the inhibition of [125I]C5a anaphylatoxin chemotactic receptor binding to PMNL membranes at a concentration of 0.1-1 mM
[5] = target: T1, C5a anaphylatoxin chemotactic receptor 1; assay: Inhibition of [125I]-C5a anaphylatoxin chemotactic receptor binding to PMNL membranes.
[6] = target: T2, C5a anaphylatoxin chemotactic receptor 1 (Homo sapiens) (UniProt P21730); assay: Compound was tested for the inhibition of [125I]C5a anaphylatoxin chemotactic receptor binding to PMNL intact cells at a concentration of 0.1-1 mM.; type: cell-based
T2 sequence (whole entry): T1 sequence (P21730 whole entry)

[7] = target: T2, C5a anaphylatoxin chemotactic receptor 1 (Homo sapiens); assay: Compound was tested for the inhibition of [125I]C5a binding to C5a anaphylatoxin chemotactic receptor in PMNL membranes.; type: cell membranes; conditions: concentration not given here

SMILES | Ki [1] | inhibition [6] [%] | other results
CSCC[C@H](NC(=O)[C@H](CC(=O)O)NC(C)=O)C(=O)N[C@@H](CCC(N)=O)C(=O)N[C@@H](CC(C)C)C(=O)NCC(=O)N[C@@H](CCCN=C(N)N)C(=O)O (Ac-DMQLGR-OH) | Not Active | – | Ki [2]: Not Active
CC[C@H](C)[C@H](NC(C)=O)C(=O)N[C@@H](CO)C(=O)N[C@@H](Cc1c[nH]cn1)C(=O)N[C@@H](CCCCN)C(=O)N[C@@H](CC(=O)O)C(=O)N[C@@H](CCSC)C(=O)N[C@@H](CCC(N)=O)C(=O)N[C@@H](CC(C)C)C(=O)N[C@@H](CCCN=C(N)N)C(=O)NCC(=O)N[C@@H](CCCN=C(N)N)C(=O)O (Ac-ISHKDMQLRGR-OH) | Not Active | – | Ki [3]: 100 µM
CC[C@H](C)[C@H](NC(=O)[C@H](CC(N)=O)NC(=O)[C@H](C)NC(=O)[C@H](CCCNC(=N)N)NC(=O)[C@H](CC(C)C)NC(=O)[C@H](CCC(N)=O)NC(=O)[C@@H](N)CO)C(=O)N[C@@H](CO)C(=O)N[C@@H](Cc1cnc[nH]1)C(=O)N[C@@H](CCCCN)C(=O)N[C@@H](CC(=O)O)C(=O)N[C@@H](CCSC)C(=O)N[C@@H](CCC(N)=O)C(=O)N[C@@H](CC(C)C)C(=O)NCC(=O)N[C@@H](CCCNC(=N)N)C(=O)O (H-SQLRANISHKDMQLGR-OH) | – | – | Ki [4]: 300 µM
CC[C@H](C)[C@H](NC(=O)[C@H](CCSC)NC(C)=O)C(=O)N[C@@H](CCCCN)C(=O)N[C@@H](C)C(=O)N[C@@H](Cc1ccccc1)C(=O)N[C@H](C(=O)N[C@@H](CCC(=O)O)C(=O)N[C@@H](CCSC)C(=O)N[C@@H](CCSC)C(=O)N[C@H](C(=O)N[C@H](C(=O)N[C@@H](C)C(=O)N[C@@H](CO)C(=O)N[C@@H](CCC(N)=O)C(=O)N[C@@H](CC(C)C)C(=O)N[C@@H](CCCN=C(N)N)C(=O)N[C@@H](C)C(=O)N[C@@H](CC(N)=O)C(=O)N[C@H](C(=O)N[C@@H](CO)C(=O)N[C@@H](Cc1c[nH]cn1)C(=O)N[C@@H](CCCCN)C(=O)N[C@@H](CC(=O)O)C(=O)N[C@@H](CCSC)C(=O)N[C@@H](CCC(N)=O)C(=O)N[C@@H](CC(C)C)C(=O)NCC(=O)N[C@@H](CCCN=C(N)N)C(=O)O)[C@@H](C)CC)C(C)C)C(C)C)[C@@H](C)O (Ac-MIKAFTEMMVVASQLRANISHKDMQLGR-OH) | – | > 20 | Ki [5]: 100 µM
CC[C@H](C)[C@H](NC(=O)[C@H](CC(N)=O)NC(=O)[C@H](C)NC(=O)[C@H](CCCN=C(N)N)NC(=O)[C@H](CC(C)C)NC(=O)[C@H](CCC(N)=O)NC(=O)[C@H](CO)NC(=O)[C@H](C)NC(=O)[C@@H](NC(=O)[C@@H](NC(=O)[C@H](CCSC)NC(=O)[C@H](CCSC)NC(=O)[C@H](CCC(=O)O)NC(=O)[C@@H](NC(=O)[C@@H](N)Cc1ccccc1)[C@@H](C)O)C(C)C)C(C)C)C(=O)N[C@@H](CO)C(=O)N[C@@H](Cc1c[nH]cn1)C(=O)N[C@@H](CCCCN)C(=O)N[C@@H](CC(=O)O)C(=O)N[C@@H](CCSC)C(=O)N[C@@H](CCC(N)=O)C(=O)N[C@@H](CC(C)C)C(=O)NCC(=O)N[C@@H](CCCN=C(N)N)C(=O)O (H-FTEMMVVASQLRANISHKDMQLGR-OH) | – | > 20 | –
CSCC[C@H](NC(=O)[C@H](CC(=O)O)NC(=O)[C@H](CCCCN)NC(C)=O)C(=O)N[C@@H](CCC(N)=O)C(=O)N[C@@H](CC(C)C)C(=O)NCC(=O)N[C@@H](CCCN=C(N)N)C(=O)O (Ac-KDMQLGR-OH) | Not Active | – | inhibition [7]: 30%
